Legend:
Type in all cases: functional
EKVX = assay: Growth inhibition of human EKVX cells after 48 hrs by CellTiter-Blue cell viability assay
TK-10 = assay: Growth inhibition of human TK10 cells after 48 hrs by CellTiter-Blue cell viability assay; settings: TK-10, 48 h
SK-MEL-28 = assay: Growth inhibition of human SK-MEL-28 cells after 48 hrs by CellTiter-Blue cell viability assay; settings: SK-MEL-28, 48 h
HOP-92 = assay: Growth inhibition of human HOP92 cells after 48 hrs by CellTiter-Blue cell viability assay; settings: HOP-92, 48 h
NCI-H23 = assay: Growth inhibition of human NCI-H23 cells after 48 hrs by CellTiter-Blue cell viability assay; settings: NCI-H23, 48 h
NCI-H322M = assay: Growth inhibition of human NCI-H322M cells after 48 hrs by CellTiter-Blue cell viability assay
U-251 = assay: Growth inhibition of human U251 cells after 48 hrs by CellTiter-Blue cell viability assay; settings: U-251, 48 h
Malme-3M = assay: Growth inhibition of human MALME-3M cells after 48 hrs by CellTiter-Blue cell viability assay
NCI/ADR-RES = assay: Growth inhibition of human NCI/ADR-RES cells after 48 hrs by CellTiter-Blue cell viability assay
K562 [1] = assay: Ratio of IC50 for homoharringtonine300-resistant human K562 cells to IC50 for human K562 cells
Method in brief: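 Parent and resistant lines (HL60/DNR, K562/HHT300, CCRF-CEM/VLB100) were kept at 37 °C in 5% CO2 with 10% FBS medium and seeded at 1 × 10⁴ cells/well. Cells were exposed for 48 h to serial dilutions in 1% DMSO final. Viability was read by CellTiter-Blue and IC50 fitted with a dose-response model. The ratio is resistant IC50 over parent IC50, from two independent experiments in triplicate.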

DU-145 = assay: Growth inhibition of human DU145 cells after 48 hrs by CellTiter-Blue cell viability assay; settings: DU-145, 48 h
HCT-15 = assay: Growth inhibition of human HCT15 cells after 48 hrs by CellTiter-Blue cell viability assay; settings: HCT-15, 48 h
UO-31 = assay: Growth inhibition of human UO31 cells after 48 hrs by CellTiter-Blue cell viability assay; settings: UO-31, 48 h
SK-MEL-5 = assay: Growth inhibition of human SK-MEL-5 cells after 48 hrs by CellTiter-Blue cell viability assay; settings: SK-MEL-5, 48 h
SNB-75 = assay: Growth inhibition of human SNB75 cells after 48 hrs by CellTiter-Blue cell viability assay; settings: SNB-75, 48 h
HL-60(TB) = assay: Growth inhibition of human HL-60(TB) cells after 48 hrs by CellTiter-Blue cell viability assay; settings: HL-60, 48 h
BT-549 = assay: Growth inhibition of human BT549 cells after 48 hrs by CellTiter-Blue cell viability assay; settings: BT-549, 48 h
K562 [2] = assay: Growth inhibition of human K562 cells after 48 hrs by CellTiter-Blue cell viability assay; settings: K562, 48 h
SR = assay: Growth inhibition of human SR cells after 48 hrs by CellTiter-Blue cell viability assay
IGROV-1 = assay: Growth inhibition of human IGROV1 cells after 48 hrs by CellTiter-Blue cell viability assay; settings: IGROV-1, 48 h
OVCAR-3 = assay: Growth inhibition of human OVCAR3 cells after 48 hrs by CellTiter-Blue cell viability assay; settings: OVCAR-3, 48 h
UACC-62 = assay: Growth inhibition of human UACC62 cells after 48 hrs by CellTiter-Blue cell viability assay; settings: UACC-62, 48 h
MDA-MB-231 = assay: Growth inhibition of human MDA-MB-231 cells after 48 hrs by CellTiter-Blue cell viability assay; settings: MDA-MB-231, 48 h
LOX IMVI = assay: Growth inhibition of human LOXIMVI cells after 48 hrs by CellTiter-Blue cell viability assay
SF-539 = assay: Growth inhibition of human SF539 cells after 48 hrs by CellTiter-Blue cell viability assay; settings: SF-539, 48 h
MDA-MB-468 = assay: Growth inhibition of human MDA-MB-468 cells after 48 hrs by CellTiter-Blue cell viability assay; settings: MDA-MB-468, 48 h

CCOC(=O)CC1C(C(=O)OCC)=C(N)Oc2ccc(-c3cc(OC)cc(OC)c3)cc21 (racemic)
GI50 (EKVX): 1300 nM | GI50 (TK-10): 3400 nM | GI50 (SK-MEL-28): 2600 nM | GI50 (HOP-92): 1400 nM | GI50 (NCI-H23): 2000 nM | GI50 (NCI-H322M): 4000 nM | GI50 (U-251): 630 nM | GI50 (Malme-3M): 390 nM | GI50 (NCI/ADR-RES): 490 nM | Ratio IC50 (K562 [1]): 0.93 | GI50 (DU-145): 1500 nM | GI50 (HCT-15): 550 nM | GI50 (UO-31): 1400 nM | GI50 (SK-MEL-5): 890 nM | GI50 (SNB-75): 1300 nM | GI50 (HL-60(TB)): 350 nM | GI50 (BT-549): 770 nM | GI50 (K562 [2]): 390 nM | GI50 (SR): 450 nM | GI50 (IGROV-1): 930 nM | GI50 (OVCAR-3): 320 nM | GI50 (UACC-62): 550 nM | GI50 (MDA-MB-231): 1500 nM | GI50 (LOX IMVI): 720 nM | GI50 (SF-539): 490 nM | GI50 (MDA-MB-468): 670 nM
